Experimental data published in ChEMBL document CHEMBL3124880, “4-(3-Chloro-5-(trifluoromethyl)pyridin-2-yl)-N-(4-methoxypyridin-2-yl)piperazine-1-carbothioamide (ML267), a potent inhibitor of bacterial phosphopantetheinyl transferase that attenuates secondary metabolism and thwarts bacterial growth” (J Med Chem, 2014).
Calls of active or inactive are those of the source.

Columns and labels:
CYP2D6 = CYP2D6 (Homo sapiens, UniProt P10635); assay: Inhibition of CYP2D6 (unknown origin) using dextromethorphan as substrate at 3 uM relative to control; type: ADME; conditions: probe dextromethorphan
Procedure, shortened: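 Compound at 3 μM co-incubated with CYP substrates: dextromethorphan for 2D6, 6β-hydroxytestosterone for 3A4. Percent inhibition reported; done at Pharmaron.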

Escherichia coli [1] = assay: Antibacterial activity against wild type Escherichia coli BW25113 assessed as growth inhibition at 1.8 to 250 ug/mL after 16 to 20 hrs by broth dilution method; type: functional
Procedure, shortened: (§1)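 E. coli BW25113 (wild type) and JW0451 (ΔacrB) tested by broth dilution in cation-adjusted Mueller Hinton II, ~1×10^3 cfu, 16–20 h. Growth shown with resazurin. Checkerboard combination with the efflux inhibitor PAβN in the wild type.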

Staphylococcus aureus [2] = assay: Antibacterial activity against Staphylococcus aureus BK2395 isolated from kidney of 30 mg/kg, ip compound-treated Swiss Webster mouse septicemia model assessed as growth inhibition; type: functional, organism-based; set-up: dose 30 mg/kg
Procedure, shortened: (§2)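 Bacteria harvested from the kidneys of septic mice treated with vehicle or compound, five isolates taken per crude sample. MICs measured in parallel with the parental USA500 strain.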

[3] = Metabolic stability in mouse plasma at 2 hrs; type: ADME, cell-free; conditions: read-out: Stability
Procedure, shortened: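 Compound incubated in mouse plasma; stability measured at 2 h (Pharmaron).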

[4] = AUC (infinity) in CD-1 mouse at 3 mg/kg, iv; type: ADME, organism-based; set-up: time infinity, dose 3 mg/kg, route intravenous; conditions: plasma
Procedure, shortened: (§3)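 Male CD1 mice, 6–8 weeks old. Dosed iv at 3 mg/kg or ip at 30 mg/kg as a solution in 5% DMSO/10% Solutol in water. Plasma sampled in triplicate at eight time points over 24 h.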

Liver microsome [5] = assay: Metabolic stability in mouse liver microsomes measured over 1 hr in absence of NADPH
HepG2 = assay: Cytotoxicity against human HepG2 cells assessed as cellular ATP content after 48 hrs by CellTiter-Glo assay; type: cell-based; conditions: HepG2, 48 h
Procedure, shortened: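 HepG2 cells exposed to compound; viability read as cellular ATP by luciferase-coupled CellTiter-Glo.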

[6] = Inhibition of Bacillus subtilis Sfp-PPTase using rhodamine-CoA/BHQ-2-YbbR as substrate preincubated for 15 mins followed by substrate addition by HTS assay
Liver microsome [7] = assay: Drug metabolism in human liver microsomes assessed as GSH adduct formation at 50 uM after 60 mins by LC-MS/MS analysis in presence of NADPH; type: ADME; conditions: 1 h
[8] = Half life in CD-1 mouse at 3 mg/kg, iv; type: ADME, organism-based; set-up: dose 3 mg/kg, route intravenous; conditions: in vivo; procedure, shortened: as §3
Bacillus subtilis [9] = assay: Antibacterial activity against Bacillus subtilis OKB105 assessed as inhibition of surfactin production after 28 hrs by LC-MS analysis; type: functional, organism-based
Procedure, shortened: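 B. subtilis OKB105 cultured with compound at 0.53 or 1.1 µg/mL against a vehicle control. Culture density and surfactin titer sampled periodically over 28 h.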

[10] = Cmax in CD-1 mouse at 3 mg/kg, iv; type: ADME, organism-based; set-up: dose 3 mg/kg, route intravenous; conditions: in vivo; procedure, shortened: as §3
Staphylococcus aureus [11] = assay: Antibacterial activity against community-acquired methicillin-resistant Staphylococcus aureus BAA-1717 assessed as growth inhibition at 0.8 to 100 ug/mL after 16 to 20 hrs by resazurin dye-based assay; type: functional, organism-based
Procedure, shortened: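 Broth microdilution. Inoculum from overnight liquid cultures or 2-day colonies, ~1 × 10^3 cfu per well. Compound in DMSO added to cation-adjusted Mueller Hinton II broth (bacteria) or RPMI 1640 (fungi). Incubated at 30–37 °C for 16–20 h, or 48 h for fungi.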

Staphylococcus aureus [12] = assay: Antibacterial activity against Staphylococcus aureus BK2395 in Swiss Webster mouse septicemia model assessed as increase in survival at 30 mg/kg, ip administered 4 to 48 hrs measured 3 times daily for 14 days relative to vehicle-treated control; type: functional, organism-based; set-up: dose 30 mg/kg
Procedure, shortened: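 MRSA USA500 strain BK2395 used in a mouse sepsis model. Treated animals compared with vehicle, with vancomycin as a reference treatment; survival monitored.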

Escherichia coli [13] = assay: Antibacterial activity against Escherichia coli BW25113 assessed as growth inhibition at 0.8 to 100 ug/mL after 16 to 20 hrs by resazurin dye-based assay; type: functional
Procedure, shortened: (§4)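 Broth microdilution. Test article from 1 μL DMSO in 50 μL cation-adjusted Mueller Hinton II (bacteria) or RPMI 1640 (fungi), plus ~1×10^3 cfu inoculum in the same medium. Incubated 16–20 h at 30–37 °C (48 h for fungi). MIC scored visually as the first well without growth; resazurin added for imaging.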

Candida albicans = assay: Antifungal activity against fluconazole-sensitive Candida albicans ATCC 90028 assessed as growth inhibition at 0.8 to 100 ug/mL after 48 hrs by resazurin dye-based assay; type: functional, organism-based; procedure, shortened: as §4
Mus musculus = assay: Toxicity in CD-1 mouse at 30 mg/kg, ip measured over 24 hrs; type: organism-based; set-up: dose 30 mg/kg, route intraperitoneal; conditions: in vivo
Procedure, shortened: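 Male CD1 mice, 6–8 weeks old, given 30 mg/kg ip in 5% DMSO/10% Solutol/water. Clinical observations recorded over 24 h.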

[14] = Protein binding in plasma (unknown origin) by equilibrium dialysis; type: ADME, cell-free
Escherichia coli [15] = assay: Antibacterial activity against Escherichia coli K-12 assessed as growth inhibition at 0.8 to 100 ug/mL after 16 to 20 hrs by resazurin dye-based assay; type: functional, organism-based; procedure, shortened: as §4
[16] = Mean residence time required for 63.2% elimination of drug in CD-1 mouse at 3 mg/kg, iv; type: ADME, organism-based; set-up: dose 3 mg/kg, route intravenous; conditions: in vivo
Procedure, shortened: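 Male CD1 mice, 6–8 weeks old, given 3 mg/kg iv as a solution in 5% DMSO/10% Solutol in water. Plasma sampled at eight time points over 24 h, in triplicate; MRT defined as time to eliminate 63.2% of the iv dose.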

[17] = Permeability of the compound by PAMPA; type: physicochemical
[18] = Chemical stability of the compound in PBS buffer at room temperature measured over 48 hrs by LC/MS analysis; type: physicochemical
Procedure, shortened: (§5)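 Compound held in aqueous media over pH 2–9 and in PBS and HEPES buffers, then monitored for degradation.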

Escherichia coli [19] = assay: Antibacterial activity against Escherichia coli JW0451 containing lesion in acrB locus assessed as growth inhibition at 12.5 ug/mL after 16 to 20 hrs by broth dilution method; type: functional, organism-based; procedure, shortened: as §1
[20] = AUC (infinity) in CD-1 mouse at 30 mg/kg, ip; type: ADME, organism-based; set-up: time infinity, dose 30 mg/kg, route intraperitoneal; conditions: plasma; procedure, shortened: as §3
[21] = Chemical stability of the compound in aqueous media at pH 2 to 9 at room temperature measured over 5 hrs by LC/MS analysis; type: physicochemical; conditions: buffer, pH 2, 5 h; procedure, shortened: as §5
Liver microsome [22] = assay: Half life in rat liver microsomes in presence of NADPH; type: ADME
Procedure, shortened: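 Liver microsomes from mouse or rat incubated with compound in the presence of NADPH. Mouse assay done at Pharmaron.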

Staphylococcus aureus [23] = assay: Antibacterial activity against Staphylococcus aureus isolated from kidney of 30 mg/kg, ip compound-treated Swiss Webster mouse septicemia model assessed as growth inhibition; type: functional, organism-based; set-up: dose 30 mg/kg; procedure, shortened: as §2
Staphylococcus aureus [24] = assay: Antibacterial activity against methicillin-sensitive Staphylococcus aureus ATCC 6538 assessed as growth inhibition at 0.8 to 100 ug/mL after 16 to 20 hrs by resazurin dye-based assay; type: functional, organism-based; procedure, shortened: as §4
Bacillus subtilis [25] = assay: Antibacterial activity against Bacillus subtilis OKB105 assessed as inhibition of surfactin production at 1.1 ug/mL after 28 hrs by LC-MS analysis relative to vehicle-treated control; type: functional; conditions: OKB105, 28 h
Procedure, shortened: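 B. subtilis OKB105 cultures grown with sublethal compound concentrations. Culture growth and surfactin titer measured periodically over 28 h; titer expressed relative to vehicle control.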

Chain of CYP2D6 (P10635 whole entry): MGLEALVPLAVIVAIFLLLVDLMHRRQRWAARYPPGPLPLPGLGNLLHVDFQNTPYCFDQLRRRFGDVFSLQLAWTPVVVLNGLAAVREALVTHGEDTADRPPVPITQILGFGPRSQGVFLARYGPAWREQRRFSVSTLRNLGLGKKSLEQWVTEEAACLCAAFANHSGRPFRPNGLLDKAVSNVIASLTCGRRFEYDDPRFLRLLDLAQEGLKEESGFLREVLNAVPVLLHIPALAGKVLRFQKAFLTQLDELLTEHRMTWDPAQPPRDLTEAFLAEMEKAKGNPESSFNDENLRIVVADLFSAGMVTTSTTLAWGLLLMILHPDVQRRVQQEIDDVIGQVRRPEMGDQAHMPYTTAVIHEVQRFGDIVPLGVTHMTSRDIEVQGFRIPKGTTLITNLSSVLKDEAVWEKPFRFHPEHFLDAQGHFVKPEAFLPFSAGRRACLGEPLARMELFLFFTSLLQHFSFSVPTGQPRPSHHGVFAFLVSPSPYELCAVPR

For COc1ccnc(NC(=S)N2CCN(c3ncc(C(F)(F)F)cc3Cl)CC2)c1, the inhibition at 3 µM (CYP2D6) was 25%, the “growth inhibition (GI)” value (Escherichia coli [1]) was “inactive” and the “growth inhibition (GI)” value (Staphylococcus aureus [2]) was “Active”. The remaining at 2 h [3] was 100%, the AUC(0-inf) [4] was 6980 ng·h/mL and the Stability (Liver microsome [5]) was “Stable”. For the same molecule, the IC50 (HepG2) was ≥ 114000 nM, the IC50 [6] was 290 nM and the Drug metabolism (Liver microsome [7]) was “Not Active”. The half-life [8] was 2.4 h, the inhibition (Bacillus subtilis [9]) was “Dose-dependent effect” and the Cmax [10] was 4110 ng/mL. The “growth inhibition (GI)” value (Staphylococcus aureus [11]) was “Active”, the Activity (Staphylococcus aureus [12]) was “inactive” and the “growth inhibition (GI)” value (Escherichia coli [13]) was “inactive”. The “growth inhibition (GI)” value (Candida albicans) was “inactive”, the Activity (Mus musculus) was “Non-toxic” and the PPB [14] was 98.6%. The “growth inhibition (GI)” value (Escherichia coli [15]) was “inactive”, the MRT [16] was 3.4 h and the permeability [17] was 1120 ×10⁻⁶ cm/s. The Stability [18] was “Stable”, the “growth inhibition (GI)” value (Escherichia coli [19]) was “Active” and the AUC(0-inf) [20] was 68900 ng·h/mL. The Stability [21] was “Stable”, the t1/2 (Liver microsome [22]) was > 0.5 h and the “growth inhibition (GI)” value (Staphylococcus aureus [23]) was “Active”. The “growth inhibition (GI)” value (Staphylococcus aureus [24]) was “Active” and the inhibition at 1.1 µg/mL (Bacillus subtilis [25]) was 41%.
